Reference: ChEMBL document CHEMBL4190216, “Asymmetric 1,5-diarylpenta-1,4-dien-3-ones: Antiproliferative activity in prostate epithelial cell models and pharmacokinetic studies” (Eur J Med Chem, 2017)

What was measured:
[1] = Drug metabolism in human liver microsomes assessed as (1Z,4E)-1-(1-sec-butyl-1H-imidazol-2-yl)-1-hydroxy-5-(2-methyl-4-(trifluoromethyl)thiazol-5-yl)penta-1,4-dien-3-one formation at 10 mM after 60 mins by UHPLC analysis; type: ADME, microsome
In short: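 Pooled human liver microsomes in potassium phosphate buffer (pH 7.4) with NADPH solutions A and B were preincubated for 5 min at 37 °C. Compound was then added from a 10 mM stock (3 μL into 300 μL total) and incubated 60 min at 37 °C. Reactions were quenched with an equal volume of methanol and centrifuged (10,000 × g, 4 min, 4 °C). Supernatant went to UHPLC–high-resolution MS for metabolite identification.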

PC-3 [2] = experiment: Potency index, ratio of curcumin IC50 to test compound IC50 for human PC3 cells; type: functional
PC-3 [3] = experiment: Induction of apoptosis in human PC3 cells assessed as late apoptotic/necrotic cells at 15 uM after 16 hrs by F2N12S/CYTOX AADvanced double staining-based flow cytometric method (reference value: 3%); type: functional
DU-145 = experiment: Potency index, ratio of curcumin IC50 to test compound IC50 for human DU145 cells; type: functional
PC-3 [4] = experiment: Cell cycle arrest in human PC3 cells assessed as accumulation at G0/G1 phase at 5 uM after 16 hrs by propidium iodide staining-based flow cytometric method (reference value: 51 to 52%); type: functional
PC-3 [5] = experiment: Induction of apoptosis in human PC3 cells assessed as early apoptotic cells at 10 uM after 16 hrs by F2N12S/CYTOX AADvanced double staining-based flow cytometric method (reference value: 2%); type: functional
PC-3 [6] = experiment: Induction of apoptosis in human PC3 cells assessed as early apoptotic cells at 5 uM after 16 hrs by F2N12S/CYTOX AADvanced double staining-based flow cytometric method (reference value: 2%); type: functional
[7] = Plasma concentration in Sprague-Dawley rat at 10 mg/kg administered via oral gavage measured after 1 day by HPLC-MS/MS analysis; type: ADME, organism-based
PWR-1E = experiment: Antiproliferative activity against human PWR-1E cells expressing androgen receptor and PSA assessed as decrease in cell viability after 3 days by WST assay; type: functional, cell-based; settings: 72 h
In short: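 Non-malignant prostate epithelial PWR-1E (adenovirus 12/SV40-immortalized) was seeded at 5,000 per well. Cells were exposed for 3 days at 37 °C in a CO2 incubator to at least five concentrations, with DMSO as vehicle control. WST-1 reagent was then added for 3 h at 37 °C and absorbance read at 430 nm. IC50 came from linear inhibition, as the mean of triplicate determinations.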

PC-3 [8] = experiment: Induction of apoptosis in human PC3 cells assessed as late apoptotic/necrotic cells at 20 uM after 16 hrs by F2N12S/CYTOX AADvanced double staining-based flow cytometric method (reference value: 3%); type: functional
PC-3 [9] = experiment: Induction of apoptosis in human PC3 cells assessed as late apoptotic/necrotic cells at 5 uM after 16 hrs by F2N12S/CYTOX AADvanced double staining-based flow cytometric method (reference value: 3%); type: functional
PC-3 [10] = experiment: Induction of apoptosis in human PC3 cells assessed as viable cells at 30 uM after 16 hrs by F2N12S/CYTOX AADvanced double staining-based flow cytometric method (reference value: 95%); type: functional; settings: PC-3, 16 h, read-out: Activity
LNCaP [11] = experiment: Potency index, ratio of curcumin IC50 to test compound IC50 for human LNCAP cells; type: functional
PC-3 [12] = experiment: Induction of apoptosis in human PC3 cells assessed as early apoptotic cells at 15 uM after 16 hrs by F2N12S/CYTOX AADvanced double staining-based flow cytometric method (reference value: 2%); type: functional
LNCaP [13] = experiment: Antiproliferative activity against human LNCAP cells assessed as decrease in cell viability after 3 days by WST assay; type: functional, cell-based; settings: 72 h
In short: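 Cells were seeded at 3,200 per well. PC-3 and LNCaP were grown in RPMI-1640 and DU-145 in EMEM, each with 10% FBS and 1% penicillin/streptomycin, at 37 °C and 5% CO2. Cells were exposed for 3 days to at least five concentrations, with DMSO as vehicle control. WST-1 reagent was then added for 3 h at 37 °C and absorbance read at 430 nm. IC50 came from linear inhibition, averaged over triplicates.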

[14] = Plasma concentration in Sprague-Dawley rat at 10 mg/kg administered via oral gavage measured at 3 hrs by HPLC-MS/MS analysis; type: ADME, organism-based

SMILES: CCC(C)n1ccnc1/C=C/C(=O)/C=C/c1sc(C)nc1C(F)(F)F (stereo unspecified)
- Drug metabolism [1]: Metabolite_Detected
- Ratio IC50 (PC-3 [2]): 110
- Activity (PC-3 [3]): 33%
- Ratio IC50 (DU-145): 75
- Activity (PC-3 [4]): 68%
- Activity (PC-3 [5]): 14%
- Activity (PC-3 [6]): 11%
- concentration at 24 h [7]: 230 ng/mL
- IC50 (PWR-1E): 110 nM
- Activity (PC-3 [8]): 23%
- Activity (PC-3 [9]): 39%
- viability at 30 µM (PC-3 [10]): 34%
- Ratio IC50 (LNCaP [11]): 62
- Activity (PC-3 [12]): 13%
- IC50 (LNCaP [13]): 220 nM
- concentration at 3 h [14]: 672 ng/mL
